# ChEMBL document CHEMBL4689842, “EUbOPEN Chemogenomics Library wave 1” (2021)
# Assays:
# Fibroblast = assay: Incucyte cell viability with human fibroblast; assay type: toxicity, cell-based; conditions: 10 µM, compound concentration 10 uM; further: filed as whole numbers so only -1 and 0 and 1 occur
# HEK-293T = assay: Multiplex assay against HEK293T; assay type: toxicity, cell-based; conditions: human;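 on Population Tubulin-Different-Phenotype (%): share of the cells with healthy nuclei that show this phenotype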
# Method in brief: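 Cells stained live at seeding with Hoechst33342, BioTracker Green Microtubule Cytoskeleton Dye, MitoTracker Red and Annexin V Alexa Fluor 680 were imaged on a CQ1 microscope at 37°C and 5% CO2 after compound addition. Their classification by CellPathfinder machine-learning gating ran from Hoechst high-intensity objects versus normal cells, to healthy, pyknosed or fragmented nuclei among normal cells, to mitotic or apoptotic among pyknosed cells. Tubulin, mitochondrial-mass and membrane-permeability phenotypes are per cents of healthy-nucleus cells.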
# [1] = 12 h, 1 µM, compound concentration 1 uM, replicate 1
# [2] = 12 h, 1 µM, compound concentration 1 uM, replicate 2
# [3] = 12 h, 10 µM, compound concentration 10 uM, replicate 1
# [4] = 12 h, 10 µM, compound concentration 10 uM, replicate 2
# [5] = 24 h, 1 µM, compound concentration 1 uM, replicate 1
# [6] = 24 h, 1 µM, compound concentration 1 uM, replicate 2
# [7] = 24 h, 10 µM, compound concentration 10 uM, replicate 1
# [8] = 24 h, 10 µM, compound concentration 10 uM, replicate 2
smiles,measurement,setting,value
COc1cc2c(Nc3ccc(NC(=O)c4ccccc4)cc3)ncnc2cc1OCCCN1CCOCC1,Growth Rate,"Fibroblast; 0 h, replicate number 2, timepoint 0 hours",1
same,Growth Rate,"Fibroblast; 6 h, replicate number 1, timepoint 6 hours",0
same,Growth Rate,"Fibroblast; 12 h, replicate number 1, timepoint 12 hours",0
same,Growth Rate,"Fibroblast; 18 h, replicate number 1, timepoint 18 hours",0
same,Growth Rate,"Fibroblast; 24 h, replicate number 1, timepoint 24 hours",0
same,Population Apoptotic (%),HEK-293T; [1],25%
same,Population Fragmented Nuclei (%),HEK-293T; [1],13%
same,Population Healthy Nuclei (%),HEK-293T; [1],42%
same,Population Hoechst High Intensity Objects (%),HEK-293T; [1],18%
same,Population Membrane Permeable-Phenotype (%),HEK-293T; [1],29%
same,Population Mitochondria Different-Phenotype (%),HEK-293T; [1],17%
same,Population Mitotic Cells (%),HEK-293T; [1],74%
same,Population Normal (%),HEK-293T; [1],81%
same,Population Pyknosed Nuclei (%),HEK-293T; [1],43%
same,Population Tubulin-Different-Phenotype (%),HEK-293T; [1],81%
same,Total Cell Count,HEK-293T; [1],532
same,Population Apoptotic (%),HEK-293T; [2],26%
same,Population Fragmented Nuclei (%),HEK-293T; [2],3%
same,Population Healthy Nuclei (%),HEK-293T; [2],84%
same,Population Hoechst High Intensity Objects (%),HEK-293T; [2],6%
same,Population Membrane Permeable-Phenotype (%),HEK-293T; [2],15%
same,Population Mitochondria Different-Phenotype (%),HEK-293T; [2],39%
same,Population Mitotic Cells (%),HEK-293T; [2],73%
same,Population Normal (%),HEK-293T; [2],93%
same,Population Pyknosed Nuclei (%),HEK-293T; [2],12%
same,Population Tubulin-Different-Phenotype (%),HEK-293T; [2],96%
same,Total Cell Count,HEK-293T; [2],927
same,Population Apoptotic (%),HEK-293T; [3],17%
same,Population Fragmented Nuclei (%),HEK-293T; [3],17%
same,Population Healthy Nuclei (%),HEK-293T; [3],59%
same,Population Hoechst High Intensity Objects (%),HEK-293T; [3],11%
same,Population Membrane Permeable-Phenotype (%),HEK-293T; [3],3%
same,Population Mitochondria Different-Phenotype (%),HEK-293T; [3],9%
same,Population Mitotic Cells (%),HEK-293T; [3],82%
same,Population Normal (%),HEK-293T; [3],88%
same,Population Pyknosed Nuclei (%),HEK-293T; [3],22%
same,Population Tubulin-Different-Phenotype (%),HEK-293T; [3],9%
same,Total Cell Count,HEK-293T; [3],626
same,Population Apoptotic (%),HEK-293T; [4],6%
same,Population Fragmented Nuclei (%),HEK-293T; [4],3%
same,Population Healthy Nuclei (%),HEK-293T; [4],89%
same,Population Hoechst High Intensity Objects (%),HEK-293T; [4],2%
same,Population Membrane Permeable-Phenotype (%),HEK-293T; [4],2%
same,Population Mitochondria Different-Phenotype (%),HEK-293T; [4],12%
same,Population Mitotic Cells (%),HEK-293T; [4],93%
same,Population Normal (%),HEK-293T; [4],97%
same,Population Pyknosed Nuclei (%),HEK-293T; [4],6%
same,Population Tubulin-Different-Phenotype (%),HEK-293T; [4],13%
same,Total Cell Count,HEK-293T; [4],1320
same,Population Apoptotic (%),HEK-293T; [5],29%
same,Population Fragmented Nuclei (%),HEK-293T; [5],14%
same,Population Healthy Nuclei (%),HEK-293T; [5],58%
same,Population Hoechst High Intensity Objects (%),HEK-293T; [5],21%
same,Population Membrane Permeable-Phenotype (%),HEK-293T; [5],20%
same,Population Mitochondria Different-Phenotype (%),HEK-293T; [5],22%
same,Population Mitotic Cells (%),HEK-293T; [5],70%
same,Population Normal (%),HEK-293T; [5],78%
same,Population Pyknosed Nuclei (%),HEK-293T; [5],26%
same,Population Tubulin-Different-Phenotype (%),HEK-293T; [5],89%
same,Total Cell Count,HEK-293T; [5],523
same,Population Apoptotic (%),HEK-293T; [6],2%
same,Population Fragmented Nuclei (%),HEK-293T; [6],5%
same,Population Healthy Nuclei (%),HEK-293T; [6],87%
same,Population Hoechst High Intensity Objects (%),HEK-293T; [6],6%
same,Population Membrane Permeable-Phenotype (%),HEK-293T; [6],22%
same,Population Mitochondria Different-Phenotype (%),HEK-293T; [6],25%
same,Population Mitotic Cells (%),HEK-293T; [6],97%
same,Population Normal (%),HEK-293T; [6],93%
same,Population Pyknosed Nuclei (%),HEK-293T; [6],7%
same,Population Tubulin-Different-Phenotype (%),HEK-293T; [6],97%
same,Total Cell Count,HEK-293T; [6],1034
same,Population Apoptotic (%),HEK-293T; [7],9%
same,Population Fragmented Nuclei (%),HEK-293T; [7],12%
same,Population Healthy Nuclei (%),HEK-293T; [7],75%
same,Population Hoechst High Intensity Objects (%),HEK-293T; [7],9%
same,Population Membrane Permeable-Phenotype (%),HEK-293T; [7],11%
same,Population Mitochondria Different-Phenotype (%),HEK-293T; [7],5%
same,Population Mitotic Cells (%),HEK-293T; [7],90%
same,Population Normal (%),HEK-293T; [7],90%
same,Population Pyknosed Nuclei (%),HEK-293T; [7],11%
same,Population Tubulin-Different-Phenotype (%),HEK-293T; [7],13%
same,Total Cell Count,HEK-293T; [7],622
same,Population Apoptotic (%),HEK-293T; [8],4%
same,Population Fragmented Nuclei (%),HEK-293T; [8],14%
same,Population Healthy Nuclei (%),HEK-293T; [8],79%
same,Population Hoechst High Intensity Objects (%),HEK-293T; [8],4%
same,Population Membrane Permeable-Phenotype (%),HEK-293T; [8],5%
same,Population Mitochondria Different-Phenotype (%),HEK-293T; [8],3%
same,Population Mitotic Cells (%),HEK-293T; [8],95%
same,Population Normal (%),HEK-293T; [8],95%
same,Population Pyknosed Nuclei (%),HEK-293T; [8],5%
same,Population Tubulin-Different-Phenotype (%),HEK-293T; [8],15%
same,Total Cell Count,HEK-293T; [8],1748
